Assay results from ChEMBL document CHEMBL1667806, “Synthesis and evaluation of anti-tubercular activity of new dithiocarbamate sugar derivatives” (2011).
Converted amounts (≈) assume the structure as drawn.

Columns and labels:
[1] = microbe, parasite or virus in culture; type: functional, Mycobacterium bovis BCG str. Tokyo 172; details: Mycobacterium tuberculosis variant bovis BCG
[2] = test system: Mycolicibacterium smegmatis; assay: microbe, parasite or virus in culture; type: functional; details: JATA 64.01
[3] = test system: Mycobacterium tuberculosis; assay: Antimycobacterial activity against Mycobacterium tuberculosis H37Rv; type: functional
Staphylococcus aureus [4] = assay: Antimicrobial activity against methicillin-resistant Staphylococcus aureus MF490; type: functional
[5] = test system: Mycobacterium tuberculosis; assay: Antimycobacterial activity against drug-sensitive Mycobacterium tuberculosis isolate 8; type: functional
Procedure, shortened: (§1)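 MIC by broth dilution in Middlebrook 7H9 broth supplemented with albumin, dextrose and catalase.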

[6] = test system: Mycobacterium tuberculosis; assay: Antimycobacterial activity against drug-sensitive Mycobacterium tuberculosis isolate 9; type: functional
Procedure, shortened: as §1

Staphylococcus aureus [7] = assay: Antimicrobial activity against drug-sensitive Staphylococcus aureus RN4220; type: functional
[8] = test system: Mycobacterium tuberculosis; assay: Antimycobacterial activity against drug-sensitive Mycobacterium tuberculosis isolate 1; type: functional
Pseudomonas aeruginosa = assay: Antibacterial activity against drug-sensitive Pseudomonas aeruginosa PAO1; type: functional
Klebsiella pneumoniae = assay: Antibacterial activity against […] Klebsiella pneumoniae ATCC BAA-1705; type: functional
Staphylococcus aureus [9] = assay: Antimicrobial activity against drug-sensitive Staphylococcus aureus 209PJC-1; type: functional
Mycobacterium avium = assay: microbe, parasite or virus in culture; type: functional, Mycobacterium avium subsp. avium ATCC 25291; details: ATCC 2529
[10] = test system: Mycobacterium tuberculosis; assay: Antimycobacterial activity against drug-sensitive Mycobacterium tuberculosis isolate 14; type: functional
Procedure, shortened: as §1

Staphylococcus aureus [11] = assay: Antimicrobial activity against Staphylococcus aureus; type: functional
Enterococcus faecalis [12] = assay: Antimicrobial activity against AGs-resistant Enterococcus faecalis ATCC 19433; type: functional
Staphylococcus aureus [13] = assay: microbe, parasite or virus in culture; type: functional; details: 873
[14] = test system: Mycobacterium tuberculosis; assay: Antimycobacterial activity against drug-sensitive Mycobacterium tuberculosis isolate 15; type: functional
Procedure, shortened: as §1

[15] = test system: Mycobacterium tuberculosis; assay: Antimycobacterial activity against drug-sensitive Mycobacterium tuberculosis isolate 16; type: functional
Procedure, shortened: as §1

[16] = test system: Mycobacterium tuberculosis; assay: Antimycobacterial activity against drug-sensitive Mycobacterium tuberculosis isolate 3; type: functional
Procedure, shortened: as §1

Enterococcus faecalis [17] = assay: Antimicrobial activity against AGs-resistant Enterococcus faecalis ATCC 19434; type: functional
[18] = test system: Mycobacterium tuberculosis; assay: Antimycobacterial activity against drug-sensitive Mycobacterium tuberculosis isolate 2; type: functional
Procedure, shortened: as §1

[19] = test system: Mycobacterium tuberculosis; assay: Antimycobacterial activity against drug-sensitive Mycobacterium tuberculosis isolate 7; type: functional
Procedure, shortened: as §1

[20] = test system: Mycobacterium tuberculosis; assay: Antimycobacterial activity against drug-sensitive Mycobacterium tuberculosis isolate 11; type: functional
Procedure, shortened: as §1

[21] = test system: Mycobacterium tuberculosis; assay: Antimycobacterial activity against drug-sensitive Mycobacterium tuberculosis isolate 17; type: functional
Procedure, shortened: as §1

[22] = test system: Mycobacterium tuberculosis; assay: Antimycobacterial activity against drug-sensitive Mycobacterium tuberculosis isolate 13; type: functional
Procedure, shortened: as §1

[23] = test system: Mycobacterium tuberculosis; assay: Antimycobacterial activity against drug-sensitive Mycobacterium tuberculosis isolate 12; type: functional
Procedure, shortened: as §1

[24] = test system: Mycobacterium tuberculosis; assay: Antimycobacterial activity against drug-sensitive Mycobacterium tuberculosis isolate 20; type: functional
Procedure, shortened: as §1

[25] = test system: Mycobacterium tuberculosis; assay: Antimycobacterial activity against drug-sensitive Mycobacterium tuberculosis isolate 19; type: functional
Procedure, shortened: as §1

Escherichia coli [26] = assay: Antimicrobial activity against Escherichia coli DH5alpha; type: functional; details: DH5[alpha]
[27] = test system: Mycobacterium tuberculosis; assay: Antimycobacterial activity against drug-sensitive Mycobacterium tuberculosis isolate 4; type: functional
Procedure, shortened: as §1

Escherichia coli [28] = assay: Antimicrobial activity against drug-sensitive Escherichia coli JM109; type: functional
[29] = microbe, parasite or virus in culture; type: functional, Mycobacterium avium subsp. hominissuis; details: Mycobacterium avium, 104
[30] = test system: Mycobacterium tuberculosis; assay: Antimycobacterial activity against drug-sensitive Mycobacterium tuberculosis isolate 18; type: functional
Procedure, shortened: as §1

[31] = test system: Mycobacterium tuberculosis; assay: Antimycobacterial activity against drug-sensitive Mycobacterium tuberculosis isolate 10; type: functional
Procedure, shortened: as §1

[32] = test system: Mycobacterium tuberculosis; assay: Antimycobacterial activity against drug-sensitive Mycobacterium tuberculosis isolate 6; type: functional
Procedure, shortened: as §1

[33] = test system: Mycobacterium tuberculosis; assay: Antimycobacterial activity against drug-sensitive Mycobacterium tuberculosis isolate 5; type: functional
Procedure, shortened: as §1

S=C([S-])N(c1c[nH]cn1)c1c[nH]cn1.[Na+]
MIC [1]: 12.5 µg/mL
MIC [2]: > 100 µg/mL
MIC [3]: 6.25 µg/mL

CC(=O)N[C@@H]1[C@@H](O)[C@H](O)[C@@H](CO)O[C@H]1SC(=S)N1CCCC1
MIC [1]: 12.5 µg/mL (≈ 35.7 µM)
MIC (Staphylococcus aureus [4]): > 128 µg/mL
MIC [5]: 12.5 µg/mL (≈ 35.7 µM)
MIC [6]: 6.25 µg/mL (≈ 17.8 µM)
MIC (Staphylococcus aureus [7]): > 128 µg/mL
MIC [8]: 6.25 µg/mL (≈ 17.8 µM)
MIC (Pseudomonas aeruginosa): > 128 µg/mL
MIC (Klebsiella pneumoniae): > 128 µg/mL
MIC (Staphylococcus aureus [9]): > 128 µg/mL
MIC (Mycobacterium avium): 50 µg/mL (≈ 143 µM)
MIC [10]: 6.25 µg/mL (≈ 17.8 µM)
MIC (Staphylococcus aureus [11]): > 100 µg/mL
MIC (Enterococcus faecalis [12]): > 128 µg/mL
MIC (Staphylococcus aureus [13]): > 100 µg/mL
MIC [14]: 6.25 µg/mL (≈ 17.8 µM)
MIC [15]: 6.25 µg/mL (≈ 17.8 µM)
MIC [16]: 6.25 µg/mL (≈ 17.8 µM)
MIC (Enterococcus faecalis [17]): > 128 µg/mL
MIC [18]: 6.25 µg/mL (≈ 17.8 µM)
MIC [19]: 12.5 µg/mL (≈ 35.7 µM)
MIC [20]: 6.25 µg/mL (≈ 17.8 µM)
MIC [21]: 6.25 µg/mL (≈ 17.8 µM)
MIC [22]: 12.5 µg/mL (≈ 35.7 µM)
MIC [23]: 6.25 µg/mL (≈ 17.8 µM)
MIC [3]: 6.25 µg/mL (≈ 17.8 µM)
MIC [24]: 12.5 µg/mL (≈ 35.7 µM)
MIC [25]: 6.25 µg/mL (≈ 17.8 µM)
MIC (Escherichia coli [26]): > 100 µg/mL
MIC [27]: 6.25 µg/mL (≈ 17.8 µM)
MIC (Escherichia coli [28]): > 128 µg/mL
MIC [29]: 100 µg/mL (≈ 285 µM)
MIC [30]: 6.25 µg/mL (≈ 17.8 µM)
MIC [31]: 6.25 µg/mL (≈ 17.8 µM)
MIC [32]: 6.25 µg/mL (≈ 17.8 µM)
MIC [33]: 6.25 µg/mL (≈ 17.8 µM)

CCC(=O)N[C@@H]1[C@@H](O)[C@H](O)[C@@H](CO)O[C@H]1SC(=S)N(C)C
MIC [3]: 50 µg/mL (≈ 148 µM)

CN(C)C(=S)S[C@@H]1O[C@H](CO)[C@@H](O)[C@H](O)[C@H]1NC(=O)C1CC1
MIC [3]: 50 µg/mL (≈ 143 µM)

CN(C)C(=S)S[C@@H]1O[C@H](CO)[C@@H](O)[C@H](O)[C@H]1NC(=O)c1ccccc1
MIC [3]: 100 µg/mL (≈ 259 µM)

CCCCCCCCCCCCCCCCCC(=O)N[C@@H]1[C@@H](O)[C@H](O)[C@@H](CO)O[C@H]1SC(=S)N(C)C
MIC [3]: 100 µg/mL (≈ 182 µM)

CN(C)C(=S)S[C@@H]1O[C@H](CO)[C@@H](O)[C@H](O)[C@H]1N
MIC [3]: 50 µg/mL (≈ 177 µM)

CC(=O)N[C@@H]1[C@@H](O)[C@H](O)[C@@H](CO)O[C@H]1SC(=S)N(C)C
MIC [1]: 31.3 µg/mL (≈ 96.5 µM)
MIC (Mycobacterium avium): > 100 µg/mL
MIC (Staphylococcus aureus [11]): > 100 µg/mL
MIC (Staphylococcus aureus [13]): > 100 µg/mL
MIC [3]: 25 µg/mL (≈ 77.1 µM)
MIC (Escherichia coli [26]): > 100 µg/mL
MIC [29]: > 100 µg/mL

NCC[C@H](O)C(=O)N[C@@H]1C[C@H](N)[C@@H](O[C@H]2O[C@H](CN)[C@@H](O)[C@H](O)[C@H]2O)[C@H](O)[C@H]1O[C@H]1O[C@H](CO)[C@@H](O)[C@H](N)[C@H]1O [AMIKACIN]
MIC (Staphylococcus aureus [4]): > 128 µg/mL
MIC (Staphylococcus aureus [7]): 4 µg/mL (≈ 6.83 µM)
MIC (Pseudomonas aeruginosa): 2 µg/mL (≈ 3.42 µM)
MIC (Klebsiella pneumoniae): 32 µg/mL (≈ 54.6 µM)
MIC (Staphylococcus aureus [9]): 0.5 µg/mL (≈ 0.854 µM)
MIC (Enterococcus faecalis [12]): > 128 µg/mL
MIC (Enterococcus faecalis [17]): 32 µg/mL (≈ 54.6 µM)
MIC (Escherichia coli [28]): 0.5 µg/mL (≈ 0.854 µM)

CC1(C)S[C@@H]2[C@H](NC(=O)[C@H](N)c3ccccc3)C(=O)N2[C@H]1C(=O)O [AMPICILLIN]
MIC [1]: 12.5 µg/mL (≈ 35.8 µM)
MIC (Staphylococcus aureus [11]): 50 µg/mL (≈ 143 µM)
MIC (Staphylococcus aureus [13]): > 100 µg/mL
MIC [3]: 12.5 µg/mL (≈ 35.8 µM)
MIC (Escherichia coli [26]): > 100 µg/mL

O=C(O)c1cn(C2CC2)c2cc(N3CCNCC3)c(F)cc2c1=O [CIPROFLOXACIN]
MIC [1]: 0.1 µg/mL (≈ 0.302 µM)
MIC (Mycobacterium avium): 1.56 µg/mL (≈ 4.71 µM)
MIC (Staphylococcus aureus [11]): 0.2 µg/mL (≈ 0.604 µM)
MIC [3]: 0.39 µg/mL (≈ 1.18 µM)
MIC [29]: 0.39 µg/mL (≈ 1.18 µM)
